Screening results deposited in PubChem by several laboratories.
NRP1-CendR mod: modulators of CendR peptide binding to human neuropilin-1; FAM-RPARPAR peptide binding to NRP-1, fluorescence polarization; inhibition, % at 25 µM; 0.85% of 360,000 active; AID 602438;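 active means inhibition or corrected inhibition above about 18%, plus a signal ratio from 0.5 to 1.5, limit read from the data, passing the limit was not always enough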
Target sequence (O14786 whole entry, looked up): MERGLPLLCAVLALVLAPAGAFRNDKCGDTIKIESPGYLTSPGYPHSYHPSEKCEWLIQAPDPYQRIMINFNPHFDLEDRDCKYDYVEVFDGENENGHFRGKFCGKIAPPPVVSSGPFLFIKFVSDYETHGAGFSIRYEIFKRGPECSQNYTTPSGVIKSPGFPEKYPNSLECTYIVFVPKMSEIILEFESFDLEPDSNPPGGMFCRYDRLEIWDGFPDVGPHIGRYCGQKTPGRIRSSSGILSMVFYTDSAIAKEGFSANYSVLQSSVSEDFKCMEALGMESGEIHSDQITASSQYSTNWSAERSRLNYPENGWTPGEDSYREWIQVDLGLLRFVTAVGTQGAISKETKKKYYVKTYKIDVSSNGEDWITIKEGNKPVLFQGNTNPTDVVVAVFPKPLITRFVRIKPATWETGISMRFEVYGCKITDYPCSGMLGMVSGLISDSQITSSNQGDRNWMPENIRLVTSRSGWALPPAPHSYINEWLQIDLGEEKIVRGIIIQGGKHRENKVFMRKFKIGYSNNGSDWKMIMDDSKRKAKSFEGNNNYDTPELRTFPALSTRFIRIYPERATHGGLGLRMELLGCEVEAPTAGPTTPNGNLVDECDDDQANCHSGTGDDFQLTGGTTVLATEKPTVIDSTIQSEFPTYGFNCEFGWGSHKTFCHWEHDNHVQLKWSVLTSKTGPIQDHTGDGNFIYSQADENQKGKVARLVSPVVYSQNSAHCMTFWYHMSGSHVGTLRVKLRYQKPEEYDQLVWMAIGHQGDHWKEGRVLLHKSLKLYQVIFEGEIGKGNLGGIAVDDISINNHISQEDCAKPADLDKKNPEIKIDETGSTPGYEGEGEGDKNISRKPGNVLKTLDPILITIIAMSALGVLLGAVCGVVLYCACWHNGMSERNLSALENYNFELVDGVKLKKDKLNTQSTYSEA
HCV core dimer: blocks dimerization of HCV core protein. TR-FRET GST/Flag-core106 dimerization, 1536-well. inhibition, % at 5 µM. 0.33% of 300,000 active;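 active means inhibition above the mean of all tested compounds plus 3 SD, set per screening campaign, cut at about 45% in these data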
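Test system: GST/Flag-tagged HCV core106 proteins; Medium: KF-containing HEPES buffer, pH 7.45, DTT, CHAPS, BSA; Times: compound-protein-antibody incubation 4 h at 22.5 °C; Detection: TR-FRET 671 and 617 nm emission; Benchmarks: wells lacking GST-core106 and wells with excess unlabelled core106.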
FID counter: displaces DNA intercalator in HCV helicase counter-screen; DNA fluorescent intercalator displacement, fluorescence; inhibition, % at 7.9 µM; 0.17% of 290,000 active; AID 1845; in the data active means inhibition above about 37%;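 further: higher means more ethidium bromide displaced from hairpin DNA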
MEX-5 binding: C. elegans MEX-5 TCR-2 RNA binding activity; Q9XUB2; MEX-5/FITC-TCR2 RNA binding, fluorescence polarization; stronger effect = lower value; activity score (negative = inhibition of binding), % at 10 µM; 0.38% of 300,000 active; AID 1832;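 active means inhibition past about -25% in most replicates, and total fluorescence under double the plate's negative control median, limit read from the data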
Of the large screens only hits and unclear results are named; the others gave an inactive call. In the library only some 1.5% were active in any assay of this set; here they are far more common.

CCCCN(C)C(=O)CCC(=O)NNc1nc2ccccc2c2nc(C)nn12	MEX-5 binding -31.9
C=CCOc1ccc(C2C(C(=O)c3cccs3)=C(O)C(=O)N2c2nnc(C)s2)cc1 (stereo unspecified)	MEX-5 binding -30.0
O=c1c(Cl)c(O)ccn1C1OC(CO)C(O)C1O (stereo unspecified)	none (no result: HCV core dimer, FID counter, MEX-5 binding)
O=C(Cn1cnc2sc(-c3ccccc3)cc2c1=O)NCc1ccco1	HCV core dimer 64.7 (no result: MEX-5 binding)
Cc1cccnc1C1=NOC(Cc2ccccc2)C(=O)N1Cc1ccc2c(c1)OCO2 (stereo unspecified)	none (no result: HCV core dimer, FID counter, MEX-5 binding)
COc1ccc(C(=O)c2nccc3cc(OC)c(OC)cc23)cc1OC	NRP1-CendR mod 26.4 (no result: HCV core dimer, FID counter, MEX-5 binding)
CN(C)CCN(Cc1ccco1)C(=O)c1oc2ccccc2c1NC(=O)COc1ccccc1	FID counter 38
CCCc1c(C)c2c(C)[nH]nc2oc1=O	none
Cc1noc(C)c1S(=O)(=O)Nc1ccc(C(C)C)cc1	NRP1-CendR mod 17.6
CN(C)c1ccc(/C=N/NC(=O)c2nonc2N)cc1[N+](=O)[O-]	NRP1-CendR mod 24.7
O=C(COc1ccccc1)Nc1c(C(=O)N2CCC(N3CCCCC3)CC2)oc2ccccc12	none
Cc1nnc(NC(=O)c2sc3nc(-c4cccs4)cc(C(F)(F)F)c3c2N)s1	none
O=C1/C(=N\S(=O)(=O)c2cccs2)C([n+]2ccccc2)=C([O-])c2ccccc21	none
Cc1cc(N=Nc2c(O)c3ccccc3[nH]c2=O)ccc1N=Nc1ccc(C(=O)N(C)C)cc1	NRP1-CendR mod 22.7 (no result: HCV core dimer)
O=C(COc1ccc(/C=N/NC(=O)c2ccccc2O)cc1)Nc1ccc([N+](=O)[O-])cc1	HCV core dimer 50.1
Cc1ccc(-c2cc(C(F)F)n3ncc(C(=O)Nc4c(C)nn(Cc5ccccc5Cl)c4C)c3n2)cc1	HCV core dimer 46
COc1cccc(OC)c1C(=O)NCCNc1nc2cc(C)cc(C)c2cc1C#N	none (no result: HCV core dimer, FID counter, MEX-5 binding)
O=C(NCc1cccnc1)c1ccc(N2CCOCC2)c([N+](=O)[O-])c1	none
C[C@@H]1CN([C@H](C)CO)C(=O)c2cc(NC(=O)Nc3cccc4ccccc34)ccc2O[C@H]1CN(C)Cc1ccc(C(F)(F)F)cc1	none (no result: HCV core dimer, FID counter, MEX-5 binding)
C[C@@H]1CN([C@@H](C)CO)C(=O)CCCn2nncc2CO[C@@H]1CN(C)S(=O)(=O)c1cccs1	none (no result: HCV core dimer, FID counter, MEX-5 binding)
CCc1nc2c(OCc3ccccc3C)cccn2c1N(C)C(=O)CC(C)C	none (no result: HCV core dimer, FID counter, MEX-5 binding)
CN(C)c1ncnc2c1ncn2C1OC(CO)C(O)C1O (stereo unspecified)	none
COc1cc2nc(-c3cccs3)oc(=O)c2cc1OC	NRP1-CendR mod 27.0
O=C1CCN(CCc2ccccc2)CCN1CCSc1ccc(Br)cc1	NRP1-CendR mod 23 (no result: FID counter)
CCOc1ccc(C(=O)NCC(=O)NCCCSc2ccccc2)cc1OCC	none
COc1ccc(N2Cc3ccccc3C2=O)cc1	none
FC(F)(F)c1ccc(-c2cccc3c2C2CC3CCN2Cc2ccc3c(c2)OCO3)cc1 (stereo unspecified)	none (no result: HCV core dimer, FID counter, MEX-5 binding)
COCCNC(=O)/C(C#N)=C/c1cc(C)n(-c2ccc(C)cc2)c1C	NRP1-CendR mod 27
CCCCNC(=O)C(NC(=O)c1cccs1)C(=O)c1ccccc1 (stereo unspecified)	none (no result: HCV core dimer, FID counter, MEX-5 binding)
CC(=O)Nc1ccc(CN(C)c2c(C)nc3ccc(C(=O)N(C)Cc4ccco4)cn23)cc1	none (no result: HCV core dimer, FID counter, MEX-5 binding)
Cc1ccc(S(=O)(=O)N(CC(O)CN2CCCCC2)c2ccccc2)cc1 (stereo unspecified)	none
CCCCC(=O)N(C)c1c(CC)nc2c(OCc3ccccc3C)cccn12	NRP1-CendR mod 21.8 (no result: HCV core dimer, FID counter, MEX-5 binding)
CC1(OC(=O)CCc2ccccc2)C(=O)C=C2C=C(c3ccc(C#N)cc3)N(C3CCCC3)C=C2C1=O (stereo unspecified)	NRP1-CendR mod 30 (no result: FID counter)
CCCNC(=O)C1(C)CCN(C(=O)COCc2ccccc2)C1 (stereo unspecified)	none (no result: HCV core dimer, FID counter, MEX-5 binding)
COc1cc(Cl)c(C)cc1NCC(=O)Nc1cccc(S(=O)(=O)N2CCCC2)c1	none (no result: HCV core dimer, FID counter, MEX-5 binding)
CCOC(=O)CN(C(=O)CSc1nnc(-c2ccc(OC)c(OC)c2)o1)c1ccccc1	NRP1-CendR mod 31.0
COC(C/C=C\[C@H](O)COCc1ccccc1)OC	NRP1-CendR mod 25.4 (no result: FID counter)
CC1(C(=O)Nc2cnc3ccccc3c2)CCN1C(=O)C/C=C/c1ccccc1 (stereo unspecified)	none (no result: HCV core dimer, FID counter, MEX-5 binding)
COC(=O)Cc1ccc(NC(=S)NCCSc2ccc(C)cc2)cc1	NRP1-CendR mod 29
Nc1[nH]c(C(=O)c2ccccc2)c(-c2ccc(F)cc2)c1C(=O)NCc1ccccc1	none (no result: HCV core dimer, FID counter, MEX-5 binding)
Cc1ccc(NCC(=O)N/N=C/c2ccc(C(=O)O)cc2)cc1	MEX-5 binding -61
Cc1[nH][nH]c(=O)c1C(c1ccc(O)c([N+](=O)[O-])c1)c1c(C)[nH][nH]c1=O	MEX-5 binding -48
Oc1ccc(-c2nc3ccccc3s2)c(O)c1	none
CCCCN1CC[C@H]2C=CC[C@@H](C(=O)Nc3ccc(Cl)cc3Cl)[C@H]2C1=O	NRP1-CendR mod 34 (no result: FID counter)
Cc1ccc(C2CC(=O)N3CN(c4ccc(Br)cc4)CSC3=C2C#N)o1 (stereo unspecified)	HCV core dimer 48
COC(=O)CSc1nnc(-c2ccc(OC)c(OC)c2)o1	none
CC(=O)N(C)c1ccc(N=NC2C(=O)N(C(N)=S)N=C2C)cc1 (stereo unspecified)	MEX-5 binding -26
COC(=O)[C@]12CCCCC=C1N(Cc1ccco1)C(=O)[C@H](CC(=O)N1CCOCC1)C2	none (no result: HCV core dimer, FID counter, MEX-5 binding)
Cc1ccccc1/C=C/c1nc2ccccc2c(=O)n1CCc1ccccc1	NRP1-CendR mod 39.5
CCN(CC)C(=O)c1sc2nc(-c3cccs3)cc(-c3cccs3)c2c1N	MEX-5 binding -33.3
O=C(CN1C(=O)/C(=C2\SC(=S)N(CCS(=O)(=O)O)C2=O)c2ccccc21)Nc1cccc(Br)c1	FID counter 57.6
Cc1[nH]n(C(N)=S)c(=O)c1N=Nc1ccc([N+](=O)[O-])cc1Cl	NRP1-CendR mod 39 (no result: HCV core dimer)
CC1=C(c2ccccc2)C(O)(c2ccccc2)C(C)C1=O (stereo unspecified)	none (no result: HCV core dimer, FID counter, MEX-5 binding)
COCCN1C(=O)/C(=C2/C(=O)N(CC(=O)Nc3ccccc3Cl)c3ccccc32)SC1=S	NRP1-CendR mod 28.1
